pIC50: −log10 of the molar value. The source made the active and inactive calls. The rule behind the calls is not given here.
How the values were obtained:
[1] = Cytotoxicity against human NTUB1 cells after 72 hrs by MTT assay; type: functional, cell-based; details: NTUB1, 72 h
How it was run: (§1)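 MTT assay: 1800 cells/well plated, overnight at 37 °C, then graded concentrations for 72 h at 37 °C. MTT added for 3 h, plates centrifuged, formazan dissolved in DMSO, absorbance read at 540 nm. Viability as percent of control; IC50 by median-effect analysis, mean ± SD. Cells grown in RPMI 1640 with 10% FBS.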

PC-3 [2] = assay: Cytotoxicity against human PC3 cells after 72 hrs by MTT assay; type: functional, cell-based; details: PC-3, 72 h; how it was run: as §1
NTUB1 [3] = assay: Inhibition of alpha-tubulin assembly in human NTUB1 cells at 0.3 to 1 uM after 24 hrs by DAPI staining-based microscopic analysis; type: cell-based
How it was run: (§2)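 NTUB1 cells seeded on serum-coated coverslips (10⁵ cells/well), incubated overnight, then treated 24 h. Fixed in 2% formaldehyde/PBS 20 min and permeabilized in cold methanol 3 min. Stained overnight with anti-α-tubulin primary, then rhodamine goat anti-rabbit secondary with 1 µg/mL DAPI for 1 h at room temperature. Mounted in 80% glycerol/PBS and examined by fluorescence microscopy; untreated medium control.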

PC-3 [4] = assay: Cell cycle arrest in human PC3 cells assessed as accumulation at sub-G1 phase at 1 uM after 24 hrs by propidium iodide staining-based FACS analysis; type: functional
How it was run: (§3)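 Cells (6×10^5 plated) treated 24 h; 20 µM cisplatin as reference, medium-only control. Harvested by trypsinization, PBS-washed, fixed overnight in ice-cold methanol at −20 °C. Stained 30 min at room temperature in PBS with 50 µg/mL propidium iodide plus 50 µg/mL RNase A. DNA content by FACScan flow cytometry; sub-G1 taken as apoptosis. Representative of three independent experiments.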

[5] = Cell cycle arrest in human NTUB1 cells assessed as accumulation at sub-G1 phase at 1 uM after 24 hrs by propidium iodide staining-based FACS analysis; type: functional; how it was run: as §3
PC-3 [6] = assay: Cell cycle arrest in human PC3 cells assessed as accumulation at G1 phase at 1 uM after 24 hrs by propidium iodide staining-based FACS analysis; type: functional; how it was run: as §3
PC-3 [7] = assay: Cell cycle arrest in human PC3 cells assessed as accumulation at G2/M phase at 1 uM after 24 hrs by propidium iodide staining-based FACS analysis; type: functional; how it was run: as §3
PC-3 [8] = assay: Cell cycle arrest in human PC3 cells assessed as accumulation at S phase at 1 uM after 24 hrs by propidium iodide staining-based FACS analysis; type: functional; how it was run: as §3
[9] = Cell cycle arrest in human NTUB1 cells assessed as accumulation at S phase at 3 uM after 24 hrs by propidium iodide staining-based FACS analysis; type: functional; how it was run: as §3
[10] = Cell cycle arrest in human NTUB1 cells assessed as accumulation at S phase at 1 uM after 24 hrs by propidium iodide staining-based FACS analysis; type: functional; how it was run: as §3
PC-3 [11] = assay: Cell cycle arrest in human PC3 cells assessed as accumulation at G1 phase at 3 uM after 24 hrs by propidium iodide staining-based FACS analysis; type: functional; how it was run: as §3
[12] = Cell cycle arrest in human NTUB1 cells assessed as accumulation at sub-G1 phase at 3 uM after 24 hrs by propidium iodide staining-based FACS analysis; type: functional; how it was run: as §3
PC-3 [13] = assay: Cell cycle arrest in human PC3 cells assessed as accumulation at G2/M phase at 3 uM after 24 hrs by propidium iodide staining-based FACS analysis; type: functional; how it was run: as §3
NTUB1 [14] = assay: Stabilization GDP-bound alpha-tubulin in human NTUB1 cells assessed as microtubule disassembly at 10 uM after 6 hrs by Western blot analysis; type: cell-based
How it was run: (§4)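 NTUB1 cells (1×10^6 per dish) treated 6 h; 500 nM paclitaxel reference. Lysed in Tris-HCl pH 6.8 buffer with MgCl2, EGTA, 0.5% NP-40 and protease/phosphatase inhibitors. Centrifuged 15,000g, 10 min, 4 °C to separate soluble (supernatant) from polymerized (pellet) tubulin. Fractions run on 10% SDS-PAGE and immunoblotted for α-tubulin, β-actin as control, chemiluminescent detection.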

[15] = Cell cycle arrest in human NTUB1 cells assessed as accumulation at G1 phase at 3 uM after 24 hrs by propidium iodide staining-based FACS analysis; type: functional; how it was run: as §3
NTUB1 [16] = assay: Stabilization GDP-bound alpha-tubulin in human NTUB1 cells assessed as microtubule disassembly at 50 to 100 uM after 6 hrs by Western blot analysis; type: cell-based; how it was run: as §4
NTUB1 [17] = assay: Antimitotic activity in human NTUB1 cells assessed as accumulation of mitotic arrest cells at 0.3 to 1 uM after 24 hrs by DAPI staining-based microscopic analysis; type: functional, cell-based; how it was run: as §2
PC-3 [18] = assay: Cell cycle arrest in human PC3 cells assessed as accumulation at sub-G1 phase at 3 uM after 24 hrs by propidium iodide staining-based FACS analysis; type: functional; how it was run: as §3
[19] = Cell cycle arrest in human NTUB1 cells assessed as accumulation at G1 phase at 1 uM after 24 hrs by propidium iodide staining-based FACS analysis; type: functional; how it was run: as §3
NTUB1 [20] = assay: Inhibition of alpha-tubulin assembly in human NTUB1 cells at 10 to 100 uM after 6 hrs by Western blot analysis; type: cell-based; how it was run: as §4
[21] = Cell cycle arrest in human NTUB1 cells assessed as accumulation at G2/M phase at 3 uM after 24 hrs by propidium iodide staining-based FACS analysis; type: functional; how it was run: as §3
NTUB1 [22] = assay: Antimitotic activity in human NTUB1 cells assessed as appearance of rounded and dead cells at 0.3 to 3 uM after 24 hrs; type: functional, cell-based
How it was run: (§5)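 NTUB1 cells at 7×10^5 cells per 10 cm dish, treated 24 h; medium-only control. Cell rounding and death scored by light-microscopic morphology.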

PC-3 [23] = assay: Cell cycle arrest in human PC3 cells assessed as accumulation at S phase at 3 uM after 24 hrs by propidium iodide staining-based FACS analysis; type: functional; how it was run: as §3
[24] = Cell cycle arrest in human NTUB1 cells assessed as accumulation at G2/M phase at 1 uM after 24 hrs by propidium iodide staining-based FACS analysis; type: functional; how it was run: as §3
NTUB1 [25] = assay: Stabilization GDP-bound alpha-tubulin in human NTUB1 cells assessed as microtubule disassembly at 500 nM after 6 hrs by Western blot analysis; type: cell-based; how it was run: as §4
NTUB1 [26] = assay: Inhibition of alpha-tubulin assembly in human NTUB1 cells at 10 nM after 24 hrs by DAPI staining-based microscopic analysis; type: cell-based; how it was run: as §2
NTUB1 [27] = assay: Antimitotic activity in human NTUB1 cells assessed as appearance of rounded and dead cells at 10 nM after 24 hrs; type: functional, cell-based; how it was run: as §5
NTUB1 [28] = assay: Antimitotic activity in human NTUB1 cells assessed as accumulation of mitotic arrest cells at 10 nM after 24 hrs by DAPI staining-based microscopic analysis; type: functional, cell-based; how it was run: as §2

Structure (SMILES): COc1ccc(OC)c(C(=O)/C=C/c2ccc(C(=O)OCc3ccccc3)cc2)c1
- pIC50 [1]: 4.88
- pIC50 (PC-3 [2]): 4.75

Structure (SMILES): COc1ccc(OC)c(C(=O)/C=C/c2ccc(C(=O)O)cc2)c1
- pIC50 [1]: 5.24
- pIC50 (PC-3 [2]): 5.14

Structure (SMILES): CNC(=O)c1ccc(/C=C/C(=O)c2cc(OC)ccc2OC)cc1
- pIC50 [1]: 5.66
- pIC50 (PC-3 [2]): 5.67

Structure (SMILES): COc1ccc(OC)c(C(=O)/C=C/c2ccc(C(=O)OC(C)C)cc2)c1
- pIC50 [1]: 5.35
- pIC50 (PC-3 [2]): 5.17

Structure (SMILES): COc1ccc(OC)c(C(=O)/C=C/c2ccc(C(=O)N3CCCC3)cc2)c1
- inhibition (NTUB1 [3]): Active
- Activity (PC-3 [4]): 7.8%
- Activity [5]: 2.16%
- pIC50 [1]: 5.90
- pIC50 (PC-3 [2]): 6.28
- Activity (PC-3 [6]): 45.81%
- Activity (PC-3 [7]): 14.02%
- Activity (PC-3 [8]): 25.28%
- Activity [9]: 11.3%
- Activity [10]: 28.8%
- Activity (PC-3 [11]): 18.44%
- Activity [12]: 61%
- Activity (PC-3 [13]): 27.69%
- Activity (NTUB1 [14]): inactive
- Activity [15]: 7.03%
- Activity (NTUB1 [16]): Dose-dependent effect
- Activity (NTUB1 [17]): Active
- Activity (PC-3 [18]): 24.45%
- Activity [19]: 46.6%
- inhibition (NTUB1 [20]): inactive
- Activity [21]: 18.3%
- Activity (NTUB1 [22]): Active
- Activity (PC-3 [23]): 21.83%
- Activity [24]: 20.4%
- Activity (NTUB1 [25]): Active

Structure (SMILES): CCN(CC)C(=O)c1ccc(/C=C/C(=O)c2cc(OC)ccc2OC)cc1
- pIC50 [1]: 5.57
- pIC50 (PC-3 [2]): 5.42

Structure (SMILES): CCCOC(=O)c1ccc(/C=C/C(=O)c2cc(OC)ccc2OC)cc1
- pIC50 [1]: 5.22
- pIC50 (PC-3 [2]): 4.57

Structure (SMILES): COC(=O)c1ccc(/C=C/C(=O)c2cc(OC)ccc2OC)cc1
- pIC50 [1]: 5.45
- pIC50 (PC-3 [2]): 5.31

Structure (SMILES): CC(=O)O[C@H]1C(=O)[C@@]2(C)[C@H]([C@H](OC(=O)c3ccccc3)[C@]3(O)C[C@H](OC(=O)[C@H](O)[C@@H](NC(=O)c4ccccc4)c4ccccc4)C(C)=C1C3(C)C)[C@]1(OC(C)=O)CO[C@@H]1C[C@@H]2O
- inhibition (NTUB1 [26]): inactive
- Activity (NTUB1 [27]): Active
- Activity (NTUB1 [28]): Active

Structure (SMILES): CCNC(=O)c1ccc(/C=C/C(=O)c2cc(OC)ccc2OC)cc1
- pIC50 [1]: 5.42
- pIC50 (PC-3 [2]): 5.38

Structure (SMILES): COc1ccc(OC)c(C(=O)/C=C/c2ccc(C(=O)NC(C)C)cc2)c1
- Activity (PC-3 [4]): 9.25%
- Activity [5]: 1.84%
- pIC50 [1]: 5.71
- pIC50 (PC-3 [2]): 5.80
- Activity (PC-3 [6]): 38.85%
- Activity (PC-3 [7]): 19.22%
- Activity (PC-3 [8]): 25.83%
- Activity [9]: 21.2%
- Activity [10]: 27.2%
- Activity (PC-3 [11]): 36.73%
- Activity [12]: 30.3%
- Activity (PC-3 [13]): 25.43%
- Activity [15]: 22.3%
- Activity (PC-3 [18]): 14.26%
- Activity [19]: 44.9%
- Activity [21]: 24.2%
- Activity (PC-3 [23]): 16.09%
- Activity [24]: 22.6%

Structure (SMILES): CCOC(=O)c1ccc(/C=C/C(=O)c2cc(OC)ccc2OC)cc1
- pIC50 [1]: 5.35
- pIC50 (PC-3 [2]): 5.24

Structure (SMILES): COc1ccc(OC)c(C(=O)/C=C/c2ccc(C(=O)N(C)CCO)cc2)c1
- pIC50 [1]: 5.35
- pIC50 (PC-3 [2]): 5.24

Structure (SMILES): COc1ccc(OC)c(C(=O)/C=C/c2ccc(C(=O)N(C)C)cc2)c1
- pIC50 [1]: 5.41
- pIC50 (PC-3 [2]): 5.34

Structure (SMILES): CCCNC(=O)c1ccc(/C=C/C(=O)c2cc(OC)ccc2OC)cc1
- pIC50 [1]: 5.65
- pIC50 (PC-3 [2]): 5.82

Structure (SMILES): COc1ccc(OC)c(C(=O)/C=C/c2ccc(C(=O)OCC=C(C)C)cc2)c1
- pIC50 [1]: 4.87
- pIC50 (PC-3 [2]): < 4.30

Structure (SMILES): COc1ccc(OC)c(C(=O)/C=C/c2ccc(C(=O)O)s2)c1
- pIC50 [1]: < 4.30

Structure (SMILES): COc1ccc(OC)c(C(=O)/C=C/c2ccc(C(=O)NC3CCCCC3)cc2)c1
- pIC50 [1]: 5.65
- pIC50 (PC-3 [2]): 5.20

Structure (SMILES): COc1ccc(OC)c(C(/C=C/c2ccc(C(=O)NC3CC3)cc2)=N/C2CC2)c1
- pIC50 [1]: 5.45
- pIC50 (PC-3 [2]): 5.37

Source: ChEMBL document CHEMBL1157660, “Synthesis and biological evaluation of 2',5'-dimethoxychalcone derivatives as microtubule-targeted anticancer agents” (Bioorg Med Chem, 2010)
